Activity calls are given as the source filed them. No cut-off for these calls is given here.
How the values were obtained:
Nociceptin receptor [1] = target: T1, Nociceptin receptor (Homo sapiens, UniProt P41146); experiment: Displacement of [125I][Tyr14]nociceptin from human cloned NOP receptor expressed in CHO cells; type: cell-based
Mu-type opioid receptor [2] = target: T2, Mu-type opioid receptor (Homo sapiens, UniProt P35372); experiment: Displacement of [3H]diprenorphine from human mu opioid receptor expressed in CHO cells; type: cell-based
T2 sequence (P35372 whole entry): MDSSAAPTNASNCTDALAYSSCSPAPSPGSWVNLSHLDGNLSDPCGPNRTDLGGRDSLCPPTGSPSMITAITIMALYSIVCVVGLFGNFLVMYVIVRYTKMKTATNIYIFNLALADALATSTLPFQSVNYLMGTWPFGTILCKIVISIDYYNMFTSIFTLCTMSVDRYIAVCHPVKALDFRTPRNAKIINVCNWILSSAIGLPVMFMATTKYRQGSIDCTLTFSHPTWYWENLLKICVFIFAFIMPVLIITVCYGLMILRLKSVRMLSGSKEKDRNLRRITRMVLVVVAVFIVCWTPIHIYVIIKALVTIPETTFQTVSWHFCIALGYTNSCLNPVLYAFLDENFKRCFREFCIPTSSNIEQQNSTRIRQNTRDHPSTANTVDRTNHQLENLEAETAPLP

Nociceptin receptor [3] = target: T1, Nociceptin receptor; experiment: Agonist activity at human NOP assessed as stimulation of GDP-induced [35S]GTPgammaS binding at 10 uM; type: functional
How it was run: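 Functional agonism measured as enhancement of [35S]GTPγS binding in the presence of GDP, using membranes from cells transfected with the receptor. […] Values are means of 2–3 experiments.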

Nociceptin receptor [4] = target: T1, Nociceptin receptor; experiment: Agonist activity at human NOP assessed as stimulation of GDP-induced [35S]GTPgammaS binding; type: functional
How it was run: (§1)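 Functional agonism measured as enhancement of [35S]GTPγS binding in the presence of GDP, using membranes from cells transfected with the receptor. Values are means of 2–3 experiments.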

Mu-type opioid receptor [5] = target: T2, Mu-type opioid receptor; experiment: Binding affinity to human mu opioid assessed as stimulation of GDP-induced [35S]GTPgammaS binding at 10 uM; type: functional
How it was run: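 Agonist function read as enhancement of [35S]GTPγS binding to receptor-expressing membranes in the presence of GDP. Percent stimulation is given at 10 µM test compound. Values are means of at least 2–3 experiments.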

Cavia porcellus [6] = experiment: Antitussive activity against capsaicin-induced cough in po dosed Hartley guinea pig model after 2 hrs; type: functional
Mu-type opioid receptor [7] = target: T2, Mu-type opioid receptor; experiment: Agonist activity at human mu opioid assessed as stimulation of GDP-induced [35S]GTPgammaS binding; type: functional; how it was run: as §1
Cavia porcellus [8] = experiment: Antitussive activity against capsaicin-induced cough in po dosed Hartley guinea pig model after 2 hrs in presence naloxone; type: functional, organism-based
Cavia porcellus [9] = species: Cavia porcellus; experiment: Anxiolytic activity in Dunkin-Hartley guinea pig pup assessed as reduction in number of vocalization produced due to separation measured after 2 hrs; type: functional
Cavia porcellus [10] = experiment: Antitussive activity against capsaicin-induced cough in po dosed Hartley guinea pig model after 2 hrs in presence J113397; type: functional, organism-based
Cavia porcellus [11] = experiment: Antitussive activity against capsaicin-induced cough in po dosed Hartley guinea pig model after 2 hrs in presence naltrexone; type: functional, organism-based
[12] = target: Delta-type opioid receptor (Homo sapiens, UniProt P41143); experiment: Displacement of [3H]diprenorphine from human delta opioid receptor expressed in CHO cells; type: cell-based
Delta-type opioid receptor, sequence (P41143 whole entry): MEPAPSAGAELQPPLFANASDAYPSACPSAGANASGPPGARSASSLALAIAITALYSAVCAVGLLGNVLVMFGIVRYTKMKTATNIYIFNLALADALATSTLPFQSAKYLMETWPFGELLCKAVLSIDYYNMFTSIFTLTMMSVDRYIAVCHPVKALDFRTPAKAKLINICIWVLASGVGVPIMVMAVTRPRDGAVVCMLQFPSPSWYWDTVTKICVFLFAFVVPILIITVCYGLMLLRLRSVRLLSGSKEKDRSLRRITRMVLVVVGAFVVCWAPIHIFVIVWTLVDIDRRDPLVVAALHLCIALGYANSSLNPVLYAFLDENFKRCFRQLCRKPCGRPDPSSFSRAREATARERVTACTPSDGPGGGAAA

[13] = target: Kappa-type opioid receptor (Homo sapiens, UniProt P41145); experiment: Displacement of [3H]diprenorphine from human kappa opioid receptor expressed in CHO cells; type: cell-based
Kappa-type opioid receptor, sequence (P41145 whole entry): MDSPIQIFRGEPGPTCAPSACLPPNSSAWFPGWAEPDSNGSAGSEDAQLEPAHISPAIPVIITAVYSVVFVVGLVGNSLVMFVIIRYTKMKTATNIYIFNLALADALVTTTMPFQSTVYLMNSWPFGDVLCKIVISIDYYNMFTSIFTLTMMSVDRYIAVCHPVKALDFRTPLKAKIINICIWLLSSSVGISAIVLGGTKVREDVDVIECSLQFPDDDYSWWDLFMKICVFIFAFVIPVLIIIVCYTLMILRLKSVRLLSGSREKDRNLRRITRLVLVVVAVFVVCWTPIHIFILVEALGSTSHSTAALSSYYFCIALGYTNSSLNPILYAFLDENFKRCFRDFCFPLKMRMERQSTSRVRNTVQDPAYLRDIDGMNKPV

Rattus norvegicus [14] = experiment: Anxiolytic activity in po dosed CD rats assessed as suppression of conditioned paw licking administered twice per day for 14 days measured after 2 hrs of last dose; type: functional
[15] = Clearance in rat at 3 mg/kg, po; type: ADME, organism-based; set-up: dose 3 mg/kg, route oral; conditions: in vivo
[16] = Oral bioavailability in rat at 3 mg/kg; type: ADME, organism-based; conditions: in vivo
[17] = Cmax in rat at 3 mg/kg, po; type: ADME, organism-based; set-up: dose 3 mg/kg, route oral; conditions: in vivo
[18] = Half life in rat at 3 mg/kg, po; type: ADME, organism-based; set-up: dose 3 mg/kg, route oral; conditions: in vivo
[19] = AUC (0 to 24 hrs) in rat at 3 mg/kg, po; type: ADME, organism-based; set-up: time < 24 hr, dose 3 mg/kg, route oral; conditions: plasma
[20] = target: T3, Nuclear receptor subfamily 1 group I member 2 (Homo sapiens, UniProt O75469); experiment: Activity at human PXR assessed as induction of CYP3A4 activity in human hepatocytes at 1 uM relative to rifampicin; type: cell-based, Hepatocyte
T3 sequence (O75469 whole entry): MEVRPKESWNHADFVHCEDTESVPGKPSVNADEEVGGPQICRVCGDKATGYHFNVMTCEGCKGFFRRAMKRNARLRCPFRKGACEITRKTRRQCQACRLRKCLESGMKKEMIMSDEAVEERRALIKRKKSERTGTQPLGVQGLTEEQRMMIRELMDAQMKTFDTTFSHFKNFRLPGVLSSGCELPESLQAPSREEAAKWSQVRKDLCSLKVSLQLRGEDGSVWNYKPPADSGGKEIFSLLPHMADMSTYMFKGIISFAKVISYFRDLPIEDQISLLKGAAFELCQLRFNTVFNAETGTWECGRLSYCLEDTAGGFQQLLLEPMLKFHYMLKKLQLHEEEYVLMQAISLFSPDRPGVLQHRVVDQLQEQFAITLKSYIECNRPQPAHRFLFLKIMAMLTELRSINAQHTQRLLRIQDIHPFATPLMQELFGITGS

Rattus norvegicus [21] = experiment: Volume of distribution at steady state in rat at 3 mg/kg, po; type: ADME, organism-based; set-up: dose 3 mg/kg, route oral; conditions: in vivo
[22] = Clearance in human hepatocytes measured per 10^6 cells; type: ADME, cell-based, Liver, Hepatocyte
Rattus norvegicus [23] = experiment: Anxiolytic activity in po dosed CD rats assessed as suppression of conditioned paw licking administered twice per day for 14 days measured after 2 hrs of last dose in presence of […]; type: functional, organism-based
Cytochrome P450 2C9 [24] = target: T4, Cytochrome P450 2C9 (Homo sapiens, UniProt P11712); experiment: Inhibition of CYP2C9 co-incubated with substrate; type: ADME
T4 sequence (P11712 whole entry): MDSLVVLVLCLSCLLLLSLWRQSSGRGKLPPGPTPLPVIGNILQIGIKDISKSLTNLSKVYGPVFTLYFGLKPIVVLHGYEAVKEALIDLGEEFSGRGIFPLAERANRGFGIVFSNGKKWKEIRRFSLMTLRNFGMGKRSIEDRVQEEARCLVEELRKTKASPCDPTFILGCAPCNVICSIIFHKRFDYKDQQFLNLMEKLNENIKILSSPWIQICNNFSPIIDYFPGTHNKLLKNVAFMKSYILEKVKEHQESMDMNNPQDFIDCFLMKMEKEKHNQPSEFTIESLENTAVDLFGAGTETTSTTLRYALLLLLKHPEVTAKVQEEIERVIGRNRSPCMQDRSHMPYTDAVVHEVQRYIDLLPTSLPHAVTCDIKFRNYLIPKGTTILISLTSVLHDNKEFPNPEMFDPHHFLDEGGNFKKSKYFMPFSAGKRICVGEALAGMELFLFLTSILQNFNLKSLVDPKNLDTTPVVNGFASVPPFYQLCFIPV

Cytochrome P450 3A4 = Cytochrome P450 3A4 (Homo sapiens, UniProt P08684); experiment: Inhibition of CYP3A4; type: ADME
Cytochrome P450 3A4, sequence (P08684 whole entry): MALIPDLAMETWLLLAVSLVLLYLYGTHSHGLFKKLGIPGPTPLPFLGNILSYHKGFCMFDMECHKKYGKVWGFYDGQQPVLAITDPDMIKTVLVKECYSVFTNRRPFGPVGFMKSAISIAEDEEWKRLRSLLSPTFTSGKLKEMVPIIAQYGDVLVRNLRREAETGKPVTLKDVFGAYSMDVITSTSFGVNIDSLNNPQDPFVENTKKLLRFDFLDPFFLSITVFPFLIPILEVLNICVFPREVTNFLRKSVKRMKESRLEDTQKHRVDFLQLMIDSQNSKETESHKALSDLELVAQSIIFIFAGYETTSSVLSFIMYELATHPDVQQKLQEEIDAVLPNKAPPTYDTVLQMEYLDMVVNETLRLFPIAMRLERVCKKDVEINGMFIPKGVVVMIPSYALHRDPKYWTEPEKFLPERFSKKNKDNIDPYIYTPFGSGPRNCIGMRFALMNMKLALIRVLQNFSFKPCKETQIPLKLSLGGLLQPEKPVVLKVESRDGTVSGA

Cytochrome P450 2C9 [25] = target: T4, Cytochrome P450 2C9; experiment: Inhibition of CYP2C9 pre-incubated before addition of substrate; type: ADME
Cytochrome P450 2D6 = Cytochrome P450 2D6 (Homo sapiens, UniProt P10635); experiment: Inhibition of CYP2D6; type: ADME
Cytochrome P450 2D6, sequence (P10635 whole entry): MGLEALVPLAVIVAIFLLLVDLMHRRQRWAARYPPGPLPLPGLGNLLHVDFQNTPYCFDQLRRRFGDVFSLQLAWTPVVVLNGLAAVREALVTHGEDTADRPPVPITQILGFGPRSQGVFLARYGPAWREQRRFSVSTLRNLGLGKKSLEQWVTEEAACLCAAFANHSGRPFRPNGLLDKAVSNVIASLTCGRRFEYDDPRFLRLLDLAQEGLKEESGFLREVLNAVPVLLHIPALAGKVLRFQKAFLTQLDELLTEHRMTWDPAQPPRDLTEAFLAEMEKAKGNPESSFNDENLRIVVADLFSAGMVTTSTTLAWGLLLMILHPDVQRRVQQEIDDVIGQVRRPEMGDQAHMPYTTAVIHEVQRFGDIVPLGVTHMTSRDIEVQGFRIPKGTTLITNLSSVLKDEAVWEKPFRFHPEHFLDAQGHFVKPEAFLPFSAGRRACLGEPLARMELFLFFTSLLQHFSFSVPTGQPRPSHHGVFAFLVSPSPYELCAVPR

T1 sequence (P41146 whole entry): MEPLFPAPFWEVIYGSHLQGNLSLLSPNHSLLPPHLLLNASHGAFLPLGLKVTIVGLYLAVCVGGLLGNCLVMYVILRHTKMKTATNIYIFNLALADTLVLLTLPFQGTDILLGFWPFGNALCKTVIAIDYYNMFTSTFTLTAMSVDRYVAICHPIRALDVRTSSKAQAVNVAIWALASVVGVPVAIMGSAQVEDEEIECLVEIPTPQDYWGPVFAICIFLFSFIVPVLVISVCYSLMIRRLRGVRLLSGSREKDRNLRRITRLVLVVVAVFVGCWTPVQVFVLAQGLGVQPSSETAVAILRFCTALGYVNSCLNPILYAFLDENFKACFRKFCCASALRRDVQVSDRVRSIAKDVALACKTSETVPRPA

| Structure (SMILES) | Ki (Nociceptin receptor [1]) [nM] | Ki (Mu-type opioid receptor [2]) [nM] | EC50 (Nociceptin receptor [4]) [nM] | EC50 (Mu-type opioid receptor [7]) [nM] | further results |
| --- | --- | --- | --- | --- | --- |
| C[C@@H]1CN(C(c2ccccc2)c2ccccc2)CC[C@@]1(O)c1ccccc1 | 142 | 738 |  |  | Activity (Nociceptin receptor [3]): 70% |
| O=C(NC1(c2ccccc2)CC2CCC(C1)N2C(c1ccccc1Cl)c1ccccc1Cl)C1CC1 (stereo not drawn) | 11 | 996 | 35 |  | Activity (Mu-type opioid receptor [5]): 25% |
| OC1(c2ccccc2)CC2CCC(C1)N2C(c1ccccc1)c1ccccc1 (stereo not drawn) |  | 94 |  |  | Activity (Cavia porcellus [6]): inactive |
| Cc1ccc(C(c2ccccc2Cl)N2C3CCC2CC(O)(c2cccc(F)c2)C3)c(Cl)c1 (stereo not drawn) | 2.7 | 57 | 16 | 894 |  |
| OC1(c2ccccc2)CC2CCC(C1)N2C(c1ccccc1Cl)c1ccccc1Cl (stereo not drawn) | 3.4 | 22 |  | 337 | Activity (Cavia porcellus [8]): Active; ED50 (Cavia porcellus [9]): 0.4 mg/kg; Activity (Cavia porcellus [10]): inactive; Activity (Cavia porcellus [11]): Active; Ki [12]: 3140 nM; Ki [13]: 109 nM; ED50 (Cavia porcellus [6]): 0.4 mg/kg; ED50 (Rattus norvegicus [14]): 1.4 mg/kg |
| COC1(c2ccccc2)CC2CCC(C1)N2C(c1ccccc1Cl)c1ccccc1Cl (stereo not drawn) | 8 | 636 | 50 | 545 |  |
| Cc1ccc(C(c2ccccc2Cl)N2C3CCC2CC(O)(C2CCNC2=O)C3)c(Cl)c1 (stereo not drawn) | 3.6 | 781 | 48 |  | Activity (Mu-type opioid receptor [5]): 60% |
| Cc1ccc(C(c2ccccc2Cl)N2C3CCC2CC(O)(C2CCCC2)C3)c(Cl)c1 (stereo not drawn) | 1.9 | 104 | 16 | 709 |  |
| Cc1ccc(C(c2ccccc2Cl)N2C3CCC2CC(O)(c2ccncn2)C3)c(Cl)c1 (stereo not drawn) | 5.2 | 535 | 50 | 1690 |  |
| OC1(c2ccccc2)CC2CCCC(C1)N2C(c1ccccc1)c1ccccc1 (stereo not drawn) | 7.5 | 514 |  |  | Activity (Nociceptin receptor [3]): 101% |
| NC1(c2ccccc2)CC2CCC(C1)N2C(c1ccccc1Cl)c1ccccc1Cl (stereo not drawn) | 4 | 458 | 76 | 4520 |  |
| NC(=O)C1(c2ccc(F)cc2)CC2CCC(C1)N2C(c1ccccc1Cl)c1ccccc1Cl (stereo not drawn) | 16 | 126 | 14 | 947 | CL/F [15]: 33 mL/min/kg; bioavailability [16]: 45%; Cmax [17]: 250 nM; half-life [18]: 1.8 h; ED50 (Cavia porcellus [9]): 0.2 mg/kg; Ki [12]: 1040 nM; Ki [13]: 752 nM; AUC(0-t) at 24 h [19]: 1.27 µM·h; Ratio [20]: 0.27; Vdss (Rattus norvegicus [21]): 1.8 L/kg; ED50 (Cavia porcellus [6]): 0.03 mg/kg; ED50 (Rattus norvegicus [14]): 2.7 mg/kg |
| COc1ccc(CC2(O)CC3CCC(C2)N3C(c2ccccc2Cl)c2ccc(C)cc2Cl)nc1 (stereo not drawn) | 13 | 384 | 90 |  | Activity (Mu-type opioid receptor [5]): 31% |
| OCC1(c2ccccc2)CC2CCC(C1)N2C(c1ccccc1Cl)c1ccccc1Cl (stereo not drawn) | 6 | 627 | 136 | 2140 |  |
| NC(=O)C1(c2ccccc2)CC2CCC(C1)N2C(c1ccccc1Cl)c1ccccc1Cl (stereo not drawn) |  |  |  |  | CL/F [15]: 73 mL/min/kg; bioavailability [16]: 37%; hepatocyte CLint [22]: 3 µL/min/1e6 cells; Cmax [17]: 80 nM; half-life [18]: 1.8 h; ED50 (Cavia porcellus [9]): 0.4 mg/kg; Activity (Rattus norvegicus [23]): inactive; IC50 (Cytochrome P450 2C9 [24]): 8000 nM; IC50 (Cytochrome P450 3A4): > 30000 nM; IC50 (Cytochrome P450 2C9 [25]): 19000 nM; IC50 (Cytochrome P450 2D6): > 30000 nM; AUC(0-t) at 24 h [19]: 0.54 µM·h; Vdss (Rattus norvegicus [21]): 9.1 L/kg; ED50 (Cavia porcellus [6]): 0.3 mg/kg; ED50 (Rattus norvegicus [14]): 1.4 mg/kg |
| O/N=C/C1(c2ccccc2)CC2CCC(C1)N2C(c1ccccc1Cl)c1ccccc1Cl (stereo not drawn) | 20 | 601 | 107 |  | Activity (Mu-type opioid receptor [5]): 29% |
| Cc1ccc(C(c2ccccc2Cl)N2C3CCC2CC(O)(C2=NCCCN2)C3)c(Cl)c1 (stereo not drawn) | 3 | 622 | 62 |  | Activity (Mu-type opioid receptor [5]): 29% |
| COC(=O)NC1(c2ccccc2)CC2CCC(C1)N2C(c1ccccc1Cl)c1ccccc1Cl (stereo not drawn) | 6 | 576 | 54 | 782 |  |

— ChEMBL document CHEMBL1138606, “The discovery of tropane derivatives as nociceptin receptor ligands for the management of cough and anxiety” (Bioorg Med Chem Lett, 2009)
